For data set [1], the system named is Mus musculus. Description: Effect of central administration on whole mouse brain 5-hydroxyindole-3-acetic acid (5-HIAA) level after 1 hr. It counts as functional, organism-based. The gist of the method:
(§1)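 Adult male outbred Hsd:ICR mice (25-35 g) under light ether anesthesia received a single 25 or 30 µg (free base) intracranial dose near the left lateral ventricle. Vehicle was 5 µL isotonic saline with 1.0 mg/mL ascorbate, and controls got vehicle alone. Mice were killed by focused microwave (250 ms, 7.0 kW) at 1 h, 1 day or 1 week. Brains were homogenized, spun at 50 000g (4 °C, 1 h) and filtered. Amines and metabolites were measured by LCEC as % of control ± sem, n = 11-18.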

For data set [2], the system named is Mus musculus. The data set is described as follows: Effect of central administration on whole mouse brain acetylcholine (ACh) level after 1 day. It counts as functional, organism-based. The gist of the method:
(§2)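 The dosing, vehicle, controls, microwave sacrifice, timepoints and brain processing were the same as for the amine lines. Whole mouse brain ACh and choline were measured by LCEC on 20 µL aliquots of the filtered 50 000g supernate, which had been stored at -80 °C. Values are % of vehicle controls ± sem, n = 11-18 per group.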

For data set [3], the system named is Mus musculus. The data set is described as follows: Effect of central administration on whole mouse brain homovanillic acid (HAV) level after 1 day. It counts as functional, organism-based. The gist of the method: as §1
The test system of data set [4] is Mus musculus. Description: Effect of central administration on whole mouse brain dopamine (DA) level after 1 day. It counts as functional, organism-based. The gist of the method: as §1
In data set [5] the test system is Mus musculus. Description: Effect of central administration on whole mouse brain cholin (Ch) level after 1 hr. It counts as functional, organism-based. The method, boiled down:
as §2

The test system of data set [6] is Mus musculus. Description: Effect of central administration on whole mouse brain cholin (Ch) level after 1 week. It counts as functional, organism-based. The gist of the method: as §2
The subject of data set [7] is Mus musculus. The data set is described as follows: Effect of central administration on whole mouse brain 5-hydroxyindole-3-acetic acid (5-HIAA) level after 1 week. It counts as functional, organism-based. The gist of the method: as §1
For data set [8], the system named is Mus musculus. The data set is described as follows: Effect of central administration on whole mouse brain 5-HT (5-HT) after 1 week. It counts as functional, organism-based. The gist of the method:
as §1

In data set [9] the test system is Mus musculus. Description: Effect of central administration on whole mouse brain 5-HT (5-HT) after 1 hr. It counts as functional, organism-based. The gist of the method:
as §1

Data set [10] has as its system Mus musculus. Description: Effect of central administration on whole mouse brain dopamine (DA) level after 1 hr. It counts as functional, organism-based. The method, boiled down: as §1
Data set [11] concerns Mus musculus. Description: Effect of central administration on whole mouse brain acetylcholine (ACh) level after 1 hr. It counts as functional, organism-based. The method, boiled down: as §2
In data set [12] the test system is Mus musculus. The data set is described as follows: Effect of central administration on whole mouse brain 3,4-di hydroxyphenylacetic acid (DOPAC) level after 1 hr. It counts as functional, organism-based. The method, boiled down:
as §1

The test system of data set [13] is Mus musculus. The data set is described as follows: Effect of central administration on whole mouse brain norepinephrine (NE) level after 1 day. It counts as functional, organism-based. The method, boiled down:
as §1

For data set [14], the system named is Mus musculus. The data set is described as follows: Effect of central administration on whole mouse brain 5-hydroxyindole-3-acetic acid (5-HIAA) level after 1 day. It counts as functional, organism-based. The method, boiled down: as §1
In data set [15] the test system is Mus musculus. Description: Effect of central administration on whole mouse brain 3,4-di hydroxyphenylacetic acid (DOPAC) level after 1 week. It counts as functional, organism-based. The method, boiled down:
as §1

The subject of data set [16] is Mus musculus. Description: Effect of central administration on whole mouse brain norepinephrine (NE) level after 1 hr. It counts as functional, organism-based. The gist of the method:
as §1

Data set [17] deals with Mus musculus. The data set is described as follows: Effect of central administration on whole mouse brain 5-hydroxytryptamine (5-HT) after 1 day. It counts as functional, organism-based. The gist of the method:
as §1

The test system of data set [18] is Mus musculus. Description: Effect of central administration on whole mouse brain cholin (Ch) level after 1 day. It counts as functional, organism-based. The gist of the method: as §2
Data set [19] has as its system Mus musculus. The data set is described as follows: Effect of central administration on whole mouse brain 3,4-di hydroxyphenylacetic acid (DOPAC) level after 1 day. It counts as functional, organism-based. The method, boiled down: as §1
The test system of data set [20] is Mus musculus. The data set is described as follows: Effect of central administration on whole mouse brain norepinephrine (NE) level after 1 week. It counts as functional, organism-based. The gist of the method: as §1
The subject of data set [21] is Mus musculus. Description: Weight which caused death of 50% of the treated animals within 1 hr following drug administration. It counts as ADME, organism-based. The note with it: in vivo. The method, boiled down: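 Adult male outbred Hsd:ICR albino mice, 25-35 g, given compound (dose as free base) intracranially near the left lateral ventricle under light ether anesthesia, in 5 µL isotonic saline containing 1.0 mg/mL ascorbic acid. Deaths within 1 h were scored, and LD50 (injected weight) was derived by Dixon's statistical method, reported as mean ± standard deviation on a log microgram scale.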

The test system of data set [22] is Mus musculus. Description: Effect of central administration on whole mouse brain acetylcholine (ACh) level after 1 week. It counts as functional, organism-based. The gist of the method:
as §2

Data set [23] has as its system Mus musculus. Description: Effect of central administration on whole mouse brain homovanillic acid (HAV) level after 1 hr. It counts as functional, organism-based. The gist of the method:
as §1

Data set [24] concerns Mus musculus. Description: Effect of central administration on whole mouse brain choline (Ch) level after 1 hr. It counts as functional, organism-based. The method, boiled down:
as §2

In data set [25] the test system is Mus musculus. The data set is described as follows: Effect of central administration on whole mouse brain 5-hydroxytryptamine (5-HT) level after 1 day. It counts as functional, organism-based. The gist of the method: as §1
Data set [26] has as its system Mus musculus. The data set is described as follows: Effect of central administration on whole mouse brain 3,4-di hydroxyphenylacetic acid (DOPAC)level after 1 week. It counts as functional, organism-based. The gist of the method: as §1
In data set [27] the test system is Mus musculus. The data set is described as follows: Effect of central administration on whole mouse brain choline (Ch) level after 1 day. It counts as functional, organism-based. The gist of the method:
as §2

Data set [28] has as its system Mus musculus. The data set is described as follows: Effect of central administration on whole mouse brain dopamine (DA) level after 1 week. It counts as functional, organism-based. The gist of the method:
as §1

For data set [29], the system named is Mus musculus. Description: Effect of central administration on whole mouse brain 5-hydroxytryptamine (5-HT) level after 1 week. It counts as functional, organism-based. The gist of the method: as §1
For data set [30], the system named is Mus musculus. The data set is described as follows: Effect of central administration on whole mouse brain 5-hydroxyindole-3-acetic acid(5-HIAA)level after 1 week. It counts as functional, organism-based. The gist of the method:
as §1

Data set [31] relates to Mus musculus. The data set is described as follows: Effect of central administration on whole mouse brain homovanillic acid (HAV) level after 1 week. It counts as functional, organism-based. The gist of the method:
as §1

In data set [32] the test system is Mus musculus. The data set is described as follows: Effect of central administration on whole mouse brain 5-hydroxyindole-3-acetic acid(5-HIAA)level after 1 hr. It counts as functional, organism-based. The method, boiled down:
as §1

Data set [33] has as its system Mus musculus. The data set is described as follows: Effect of central administration on whole mouse brain 5-hydroxyindole-3-acetic acid(5-HIAA)level after 1 day. It counts as functional, organism-based. The gist of the method:
as §1

In data set [34] the test system is Mus musculus. Description: Effect of central administration on whole mouse brain choline (Ch) level after 1 week. It counts as functional, organism-based. The method, boiled down: as §2

Consider 3 compounds from ChEMBL document CHEMBL1126812, “Further insights into the molecular mechanisms of action of the serotonergic neurotoxin 5,7-dihydroxytryptamine” (J Med Chem, 1993).

Regarding `NCCc1c[nH]c2c1C(=O)C(O)=C(C1=C(O)c3[nH]cc(CCN)c3C(=O)C1=O)C2=O`, the Level was 118% in the data set on Mus musculus [1]; 78% with Mus musculus [2]; 85% in the data set with Mus musculus [3]; 85% with Mus musculus [4]; 126% with Mus musculus [5]; 115% in the data set with Mus musculus [6]. The Level was determined as 152% in the data set on Mus musculus [7]; 103% in the data set with Mus musculus [8]; 88% in the data set on Mus musculus [9]; 97% in the data set with Mus musculus [10]; 83% in the data set on Mus musculus [11]; 74% in the data set on Mus musculus [12]. The Level in the data set with Mus musculus [13] was 82%; with Mus musculus [14] it was 76%; in the data set on Mus musculus [15], 101%; in the data set with Mus musculus [16], 95%; in the data set on Mus musculus [17], 75%; in the data set on Mus musculus [18], 78%. In addition, the Level with Mus musculus [19] worked out at 116%; in the data set with Mus musculus [20], 89%; in the data set with Mus musculus [22] it was 123%; in the data set with Mus musculus [23] it was 102%. The compound further showed an LD50 with Mus musculus [21] of 25.4 µg.

Regarding `NCCc1c[nH]c2c(O)cc(O)cc12`, the LD50 in the data set on Mus musculus [21] stood at 51.8 µg.

`NCCc1c[nH]c2c1C(=O)C(=O)C=C2O`: the Level in the data set with Mus musculus [24] is 153%; in the data set on Mus musculus [25] it was 72%; in the data set on Mus musculus [2], 65%; in the data set on Mus musculus [3] it was 92%; in the data set on Mus musculus [4] it was 79%; with Mus musculus [26], 117%. Besides, the Level in the data set with Mus musculus [27] is 57%; in the data set on Mus musculus [28], 114%; in the data set on Mus musculus [9], 89%; in the data set with Mus musculus [10], 92%; in the data set on Mus musculus [11] it was 100%; with Mus musculus [12] it was 54%. Besides, the Level in the data set with Mus musculus [29] is 104%; in the data set on Mus musculus [30], 106%; with Mus musculus [13], 84%; in the data set with Mus musculus [31] it was 112%; in the data set with Mus musculus [16], 80%; in the data set on Mus musculus [32] it was 159%. The Level came out at 82% in the data set on Mus musculus [33]; 106% in the data set with Mus musculus [34]; 107% with Mus musculus [19]; 114% in the data set with Mus musculus [20]; 107% in the data set with Mus musculus [22]; 147% in the data set with Mus musculus [23]. For the same compound, the LD50 in the data set with Mus musculus [21] amounted to 29.6 µg.
